The source made the active and inactive calls. No cut-off for these calls is given here.
Key:
[1] = target: Metabotropic glutamate receptor 1 (Homo sapiens, UniProt Q13255); test: Allosteric antagonist activity at human recombinant mGluR1 expressed in AV12 cells assessed as intracellular calcium concentration using Fluo-3 dye by FLIPR assay; format: functional, cell-based
How it was run: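 Intracellular calcium read with Fluo-3 on a 96-channel FLIPR; peak fluorescence to glutamate at its EC90 with and without compound. Inhibition expressed as percent of assay window (EC90 glutamate response minus buffer); IC50 from 4-parameter logistic fit.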

[2] = target: Metabotropic glutamate receptor 5 (Homo sapiens, UniProt P41594); test: Antagonist activity at human mGluR5; format: functional
[3] = target: Metabotropic glutamate receptor 7 (Homo sapiens) (UniProt Q14831); test: Antagonist activity at mGluR7; format: functional
[4] = target: Metabotropic glutamate receptor 3 (Homo sapiens) (UniProt Q14832); test: Antagonist activity at mGluR3; format: functional
[5] = target: Metabotropic glutamate receptor 4 (Homo sapiens) (UniProt Q14833); test: Antagonist activity at mGluR4; format: functional
[6] = target: Metabotropic glutamate receptor 8 (Homo sapiens) (UniProt O00222); test: Antagonist activity at mGluR8; format: functional
[7] = test system: Rattus norvegicus; test: Analgesic activity in po dosed fasted Harlan Sprague-Dawley rat assessed as inhibition of formalin-induced paw-licking behaviour in late phase administered 1 hr before formalin challenge measured after 11 to 40 mins; format: functional
How it was run: (§1)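 Fasted male Sprague Dawley rats dosed orally (1, 3, 10, 30, 60 mg/kg, n = 8 per group) 1 h before intraplantar injection of 50 µl 5% formalin into right hindpaw. Paw-licking events counted 0–5 min (early) and 11–40 min (late); compared with vehicle, p<0.05.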

[8] = test system: Rattus norvegicus; test: Analgesic activity in fasted Harlan Sprague-Dawley rat assessed as inhibition of formalin-induced paw-licking behaviour in late phase at 3 to 60 mg/kg, po administered 1 hr before formalin challenge measured after 11 to 40 mins; format: functional, organism-based; how it was run: as §1
[9] = Clearance in Sprague-Dawley rat at 3 mg/kg, iv and at 10 mg/kg, po; format: ADME, organism-based; conditions: in vivo
How it was run: (§2)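 Sprague Dawley rats dosed 3 mg/kg IV (solution in 25 mmol/L phosphate buffer pH 3 with 5% solutol HS15 and 5% pharmasolve) and 10 mg/kg orally (suspension in 1% methylcellulose A400 plus 0.1% antifoam); plasma levels measured over 24 h to derive PK parameters.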

[10] = AUC (0 to 24 hrs) in Sprague-Dawley rat at 10 mg/kg, po; format: ADME, organism-based; design: time < 24 hr, dose 10 mg/kg, route oral; conditions: plasma; how it was run: as §2
[11] = Elimination half life in Sprague-Dawley rat at 3 mg/kg, iv; format: ADME, organism-based; design: dose 3 mg/kg, route intravenous; conditions: in vivo, read-out: beta t1/2 (converted); how it was run: as §2
[12] = Tmax in Sprague-Dawley rat at 10 mg/kg, po; format: ADME, organism-based; design: dose 10 mg/kg, route oral; conditions: in vivo; how it was run: as §2
[13] = Volume of distribution in Sprague-Dawley rat at 3 mg/kg, iv and at 10 mg/kg, po; format: ADME, organism-based; conditions: in vivo; how it was run: as §2
[14] = target: Metabotropic glutamate receptor 1 (Rattus norvegicus, UniProt P23385); test: Antagonist activity at rat mGluR1; format: functional
[15] = test system: Rattus norvegicus; test: Ex vivo receptor occupancy of mGluR1 in po dosed fasted Sprague-Dawley rat assessed as ratio of drug level in cerebellum to frontal cortex after 20 mins; format: functional
How it was run: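 Fasted Sprague Dawley rats dosed orally (0.3–60 mg/kg; vehicle 1% methyl cellulose), then 1 h later given a 30 µg/kg IV bolus of a competing mGluR1 antagonist tracer. Killed 20 min later; cerebellum and frontal cortex levels measured by mass spectrometry. Occupancy by ratio method (cerebellum normalized to cortex), n = 4 per dose (n = 3 at 10 mg/kg).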

[16] = Ratio of drug level in brain to plasma in Sprague-Dawley rat; format: ADME; conditions: read-out: BPR
How it was run: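 Rats dosed as in the plasma PK study; brain concentration profiles measured alongside plasma and the brain/plasma ratio taken.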

[17] = test system: Rattus norvegicus; test: Toxicity in fasted Sprague-Dawley rat assessed as deffects in motor impairment at 60 mg/kg, po measured up to 4 hrs by rotorod test; format: organism-based; design: dose 60 mg/kg, route oral; conditions: in vivo
How it was run: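 Fasted male Sprague Dawley rats given 60 mg/kg orally or vehicle (n = 8 per group); time on rotorod recorded at 1, 2, 3 and 4 h post-dose after training to 40 s baseline.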

[18] = Oral bioavailability in Sprague-Dawley rat at 10 mg/kg; format: ADME, organism-based; conditions: in vivo; how it was run: as §2
[19] = Cmax in Sprague-Dawley rat at 10 mg/kg, po; format: ADME, organism-based; design: dose 10 mg/kg, route oral; conditions: in vivo; how it was run: as §2
[20] = Elimination half life in Sprague-Dawley rat at 10 mg/kg, po; format: ADME, organism-based; design: dose 10 mg/kg, route oral; conditions: in vivo, read-out: beta t1/2 (converted); how it was run: as §2

Metabotropic glutamate receptor 1 (Homo sapiens, UniProt Q13255), sequence (Q13255 whole entry): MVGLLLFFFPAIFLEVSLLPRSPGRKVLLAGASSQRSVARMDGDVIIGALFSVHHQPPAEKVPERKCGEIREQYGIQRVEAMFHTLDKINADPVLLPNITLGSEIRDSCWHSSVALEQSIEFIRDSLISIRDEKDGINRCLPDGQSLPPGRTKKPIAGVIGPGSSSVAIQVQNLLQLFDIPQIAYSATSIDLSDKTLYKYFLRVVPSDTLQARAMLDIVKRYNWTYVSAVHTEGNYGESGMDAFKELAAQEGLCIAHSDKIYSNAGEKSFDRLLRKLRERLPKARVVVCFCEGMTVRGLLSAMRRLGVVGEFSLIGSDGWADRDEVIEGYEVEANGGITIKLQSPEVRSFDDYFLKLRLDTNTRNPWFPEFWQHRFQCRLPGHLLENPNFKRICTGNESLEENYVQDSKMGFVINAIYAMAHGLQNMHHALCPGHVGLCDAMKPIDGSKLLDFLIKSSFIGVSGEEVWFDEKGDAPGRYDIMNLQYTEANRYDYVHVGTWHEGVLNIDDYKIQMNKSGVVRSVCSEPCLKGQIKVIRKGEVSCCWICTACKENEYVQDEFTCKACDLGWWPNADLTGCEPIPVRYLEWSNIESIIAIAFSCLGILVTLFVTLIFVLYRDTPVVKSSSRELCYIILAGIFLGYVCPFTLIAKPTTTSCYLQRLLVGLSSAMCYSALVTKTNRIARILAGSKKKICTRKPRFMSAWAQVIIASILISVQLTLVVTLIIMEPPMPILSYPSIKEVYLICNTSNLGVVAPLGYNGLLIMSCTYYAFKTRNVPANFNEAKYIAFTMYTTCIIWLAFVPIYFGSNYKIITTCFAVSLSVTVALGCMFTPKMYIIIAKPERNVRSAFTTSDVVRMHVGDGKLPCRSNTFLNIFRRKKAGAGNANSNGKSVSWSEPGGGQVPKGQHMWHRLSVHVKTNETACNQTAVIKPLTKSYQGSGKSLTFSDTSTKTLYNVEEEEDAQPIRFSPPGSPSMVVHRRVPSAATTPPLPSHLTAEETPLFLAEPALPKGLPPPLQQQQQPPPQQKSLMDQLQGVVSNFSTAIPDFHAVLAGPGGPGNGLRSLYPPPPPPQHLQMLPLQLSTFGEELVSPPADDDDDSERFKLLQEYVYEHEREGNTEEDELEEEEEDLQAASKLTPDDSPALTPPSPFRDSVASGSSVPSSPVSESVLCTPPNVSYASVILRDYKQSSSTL
Metabotropic glutamate receptor 5, sequence (P41594 whole entry): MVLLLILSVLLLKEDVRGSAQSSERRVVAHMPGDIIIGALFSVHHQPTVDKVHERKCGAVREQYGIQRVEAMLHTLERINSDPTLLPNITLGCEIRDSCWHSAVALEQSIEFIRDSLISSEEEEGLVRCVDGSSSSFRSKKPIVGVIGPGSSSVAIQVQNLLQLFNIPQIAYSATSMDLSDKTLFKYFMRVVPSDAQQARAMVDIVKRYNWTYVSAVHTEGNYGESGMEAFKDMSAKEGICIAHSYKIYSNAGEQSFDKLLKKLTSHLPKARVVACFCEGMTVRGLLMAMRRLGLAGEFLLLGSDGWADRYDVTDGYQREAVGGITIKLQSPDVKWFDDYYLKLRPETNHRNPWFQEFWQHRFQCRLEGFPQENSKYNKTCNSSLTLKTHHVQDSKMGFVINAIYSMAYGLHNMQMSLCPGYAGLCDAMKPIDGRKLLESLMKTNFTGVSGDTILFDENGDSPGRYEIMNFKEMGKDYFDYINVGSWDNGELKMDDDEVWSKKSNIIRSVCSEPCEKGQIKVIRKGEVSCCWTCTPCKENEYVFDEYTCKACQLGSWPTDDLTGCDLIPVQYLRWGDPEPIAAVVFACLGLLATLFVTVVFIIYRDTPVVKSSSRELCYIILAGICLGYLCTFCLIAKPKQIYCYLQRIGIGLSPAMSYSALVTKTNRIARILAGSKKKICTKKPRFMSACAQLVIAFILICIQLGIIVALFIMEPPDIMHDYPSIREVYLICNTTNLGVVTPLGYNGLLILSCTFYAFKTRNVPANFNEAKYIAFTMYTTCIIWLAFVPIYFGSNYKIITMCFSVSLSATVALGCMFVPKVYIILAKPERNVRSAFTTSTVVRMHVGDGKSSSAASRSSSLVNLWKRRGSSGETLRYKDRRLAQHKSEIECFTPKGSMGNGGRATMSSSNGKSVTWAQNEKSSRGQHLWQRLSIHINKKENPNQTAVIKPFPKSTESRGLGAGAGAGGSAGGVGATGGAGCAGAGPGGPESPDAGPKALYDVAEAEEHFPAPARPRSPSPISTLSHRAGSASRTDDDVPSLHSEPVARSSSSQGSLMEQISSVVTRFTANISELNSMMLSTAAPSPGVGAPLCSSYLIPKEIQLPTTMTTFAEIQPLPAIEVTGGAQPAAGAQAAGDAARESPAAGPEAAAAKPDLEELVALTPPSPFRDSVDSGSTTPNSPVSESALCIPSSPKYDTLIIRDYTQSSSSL
Metabotropic glutamate receptor 4 (Homo sapiens), sequence (Q14833 whole entry): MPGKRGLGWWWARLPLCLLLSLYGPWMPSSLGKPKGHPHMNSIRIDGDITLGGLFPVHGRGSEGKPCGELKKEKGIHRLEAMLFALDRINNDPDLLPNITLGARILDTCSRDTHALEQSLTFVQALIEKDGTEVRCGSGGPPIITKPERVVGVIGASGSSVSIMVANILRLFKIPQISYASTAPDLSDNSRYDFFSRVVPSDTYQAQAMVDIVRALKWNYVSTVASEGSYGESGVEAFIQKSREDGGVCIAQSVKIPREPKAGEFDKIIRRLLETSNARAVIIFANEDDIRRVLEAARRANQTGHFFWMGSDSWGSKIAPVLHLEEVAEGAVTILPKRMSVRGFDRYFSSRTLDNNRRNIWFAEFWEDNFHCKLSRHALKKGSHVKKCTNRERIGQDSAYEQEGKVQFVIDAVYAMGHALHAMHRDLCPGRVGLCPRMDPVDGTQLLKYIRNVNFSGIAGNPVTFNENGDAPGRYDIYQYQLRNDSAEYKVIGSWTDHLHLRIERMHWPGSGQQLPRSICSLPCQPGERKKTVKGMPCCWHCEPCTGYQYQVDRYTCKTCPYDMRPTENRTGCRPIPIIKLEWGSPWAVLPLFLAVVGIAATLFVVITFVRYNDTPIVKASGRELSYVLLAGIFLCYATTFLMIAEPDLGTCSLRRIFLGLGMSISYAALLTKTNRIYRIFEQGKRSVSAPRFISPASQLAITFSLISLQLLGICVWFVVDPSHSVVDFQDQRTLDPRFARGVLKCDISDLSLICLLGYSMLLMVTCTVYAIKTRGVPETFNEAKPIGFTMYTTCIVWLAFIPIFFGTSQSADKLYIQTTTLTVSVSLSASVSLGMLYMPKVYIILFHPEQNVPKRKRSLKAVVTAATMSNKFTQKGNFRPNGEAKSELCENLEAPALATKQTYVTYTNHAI
Metabotropic glutamate receptor 3 (Homo sapiens), sequence (Q14832 23-879 limits assumed): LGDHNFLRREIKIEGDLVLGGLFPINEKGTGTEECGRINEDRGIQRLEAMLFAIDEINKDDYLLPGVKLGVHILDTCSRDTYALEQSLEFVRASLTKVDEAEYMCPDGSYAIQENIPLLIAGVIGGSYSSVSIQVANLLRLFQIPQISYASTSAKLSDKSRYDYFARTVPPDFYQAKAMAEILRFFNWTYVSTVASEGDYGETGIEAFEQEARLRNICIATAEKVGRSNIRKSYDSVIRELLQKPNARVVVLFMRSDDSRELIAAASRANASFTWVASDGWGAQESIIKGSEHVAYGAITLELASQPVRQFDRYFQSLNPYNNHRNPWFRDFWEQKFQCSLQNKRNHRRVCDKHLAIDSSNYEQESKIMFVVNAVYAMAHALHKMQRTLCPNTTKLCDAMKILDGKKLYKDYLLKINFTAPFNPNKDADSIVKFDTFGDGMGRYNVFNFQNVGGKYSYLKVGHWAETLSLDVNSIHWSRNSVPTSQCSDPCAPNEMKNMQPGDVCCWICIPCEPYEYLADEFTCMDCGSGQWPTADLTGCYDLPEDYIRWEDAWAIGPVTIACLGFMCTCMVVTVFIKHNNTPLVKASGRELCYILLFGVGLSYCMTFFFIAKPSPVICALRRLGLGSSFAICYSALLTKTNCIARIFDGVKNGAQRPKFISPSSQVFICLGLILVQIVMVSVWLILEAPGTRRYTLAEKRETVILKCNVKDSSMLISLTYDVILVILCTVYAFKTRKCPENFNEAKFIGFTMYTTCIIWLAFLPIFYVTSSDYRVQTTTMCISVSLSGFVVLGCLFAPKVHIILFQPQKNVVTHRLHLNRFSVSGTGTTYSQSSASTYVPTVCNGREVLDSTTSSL
Metabotropic glutamate receptor 7 (Homo sapiens), sequence (Q14831 whole entry): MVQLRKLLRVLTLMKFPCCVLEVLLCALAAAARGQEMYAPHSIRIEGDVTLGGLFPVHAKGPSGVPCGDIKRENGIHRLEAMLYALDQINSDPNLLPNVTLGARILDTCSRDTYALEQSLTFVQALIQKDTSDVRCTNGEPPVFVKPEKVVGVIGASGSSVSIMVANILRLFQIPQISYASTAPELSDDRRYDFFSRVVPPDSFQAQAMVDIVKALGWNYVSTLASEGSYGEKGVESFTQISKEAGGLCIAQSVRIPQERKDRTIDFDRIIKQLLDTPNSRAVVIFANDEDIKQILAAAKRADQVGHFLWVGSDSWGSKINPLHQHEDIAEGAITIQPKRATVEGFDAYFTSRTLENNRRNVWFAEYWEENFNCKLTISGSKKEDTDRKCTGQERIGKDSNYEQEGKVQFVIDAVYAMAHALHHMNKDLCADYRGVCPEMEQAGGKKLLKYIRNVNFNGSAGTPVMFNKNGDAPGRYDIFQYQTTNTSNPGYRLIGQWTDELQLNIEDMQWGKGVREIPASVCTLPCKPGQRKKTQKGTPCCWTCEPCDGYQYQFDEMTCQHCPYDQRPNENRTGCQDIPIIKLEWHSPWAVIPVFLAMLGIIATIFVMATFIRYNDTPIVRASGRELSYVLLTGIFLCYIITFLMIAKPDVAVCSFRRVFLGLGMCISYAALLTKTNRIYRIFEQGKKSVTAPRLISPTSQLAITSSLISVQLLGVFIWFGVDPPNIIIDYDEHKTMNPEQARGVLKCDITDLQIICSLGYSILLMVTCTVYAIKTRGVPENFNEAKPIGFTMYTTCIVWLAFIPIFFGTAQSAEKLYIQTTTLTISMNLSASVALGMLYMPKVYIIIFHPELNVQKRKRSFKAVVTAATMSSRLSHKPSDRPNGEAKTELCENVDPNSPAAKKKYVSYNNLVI

SMILES	IC50 [1] [nM]	IC50 [2] [nM]	also measured
Cc1c(-c2ccccc2)nsc1NC(=O)[C@@H]1C[C@H]1C	65	> 12500	–
Cc1c(-c2ccc(F)cc2)nsc1NC(=O)[C@@H]1C[C@H]1C	100	> 12500	–
COc1ccc(-c2nsc(NC(=O)[C@@H]3C[C@H]3C)c2C)cc1 [listing 1 of 2 here]	–	–	Activity [3]: inactive; Activity [4]: inactive; Activity [5]: inactive; Activity [6]: inactive; Activity [7]: Dose-dependent effect; Activity [8]: Active
CCOc1ccc(-c2nsc(NC(=O)[C@@H]3C[C@H]3C)c2C)cc1	92	19	–
Cc1c(-c2ccc(C(C)(F)F)cc2)nsc1NC(=O)[C@@H]1C[C@H]1C	67	> 12500	–
COc1ccc(-c2nsc(NC(=O)[C@H]3C[C@@H]3C)c2C)cc1	110	–	–
Cc1c(-c2ccc(O)cc2)nsc1NC(=O)[C@@H]1C[C@H]1C	138	> 12500	–
Cc1c(-c2ccc(Cl)c(Cl)c2)nsc1NC(=O)[C@@H]1C[C@H]1C	39	6650	–

Continued, in another order:

IC50 [1] [nM]	IC50 [2] [nM]	SMILES	also measured
9	1220	Cc1c(-c2ccc(Cl)cc2)nsc1NC(=O)[C@@H]1C[C@H]1C	–
32	–	COc1ccc(-c2nsc(NC(=O)[C@@H]3C[C@H]3C)c2C)cc1 (racemic)	–
7	159	COc1ccc(-c2nsc(NC(=O)[C@@H]3C[C@H]3C)c2C)cc1F	–
7	730	Cc1c(-c2ccc(Br)cc2)nsc1NC(=O)[C@@H]1C[C@H]1C	–
9	158	COc1ccc(-c2nsc(NC(=O)[C@@H]3C[C@H]3C)c2C)cc1 [listing 2 of 2 here]	clearance [9]: 35.9 mL/min/kg; AUC(0-t) at 24 h [10]: 3240 ng·h/mL; half-life [11]: 0.41 h; Tmax [12]: 1 h; Vd [13]: 1.27 L/kg; IC50 [14]: 0.9 nM; ED50 [15]: 3.7 mg/kg; ED50 [7]: 7 mg/kg; Kp [16]: 0.2; Activity [17]: Non-toxic; bioavailability [18]: 55.5%; Cmax [19]: 1050 ng/mL; half-life [20]: 1.24 h

From ChEMBL document CHEMBL2010791, “3-Phenyl-5-isothiazole carboxamides with potent mGluR1 antagonist activity” (Bioorg Med Chem Lett, 2012)
